How the values were obtained:
RBL-2H3 [1] = assay: Inhibition of anti-DNP-IgE-induced degranulation in rat RBL2H3 cells assessed as beta-hexosaminidase release at 25 uM after 30 mins by fluorescence assay; type: functional; conditions: RBL-2H3, 0.5 h
Method in brief: (§1)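 RBL-2H3 cells grown in 70% MEM with Earle's salts/20% RPMI 1640/10% FBS/2 mM L-glutamine, sensitised overnight with anti-DNP IgE ([…]), washed in Tyrode's buffer, preincubated 1 h at 37 °C with or without compound, then challenged with DNP-HSA for 15 min. Supernatant β-hexosaminidase read with 4-methylumbelliferyl-N-acetyl-β-D-glucosaminide (2.5 mM, citrate, 30 min, 37 °C), fluorescence 365/440 nm; duplicate aliquots.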

[2] = Cytotoxicity at rat RBL2H3 cells assessed as maximum tolerated concentration by lactate dehydrogenase release assay; type: cell-based; conditions: RBL-2H3 cells, read-out: Activity
RBL-2H3 [3] = assay: Inhibition of anti-DNP-IgE-induced degranulation in rat RBL2H3 cells assessed as beta-hexosaminidase release after 30 mins by fluorescence assay; type: functional, cell-based; conditions: RBL-2H3, 0.5 h; method in brief: as §1

SMILES | inhibition at 25 µM (RBL-2H3 [1]) | MNTC [2] | IC50 (RBL-2H3 [3])
CCCCCCCCCCCC[N+](C)(C)[O-] | 40% |  | 
CCCCCCCCCCCCCCCCCCCCc1ccc(S(N)(=O)=O)cc1 | 12% |  | 
CCCCCCCCCCCC[S+]([O-])C1CCCCC1OC(C)=O (configuration not stated) | 73% | 100 µM | 
CCCCCCCCCCCC[S+]([O-])CC[S+]([O-])CC (configuration not stated) | 51% | 100 µM | 
CCCCCCCCCCCCC1[S+]([O-])CCC[S+]1[O-] (configuration not stated) | 80% | 100 µM | 10.7 µM
CCCCCCCCCCCC[S+]([O-])c1ccccc1[S+](C)[O-] (configuration not stated) | 72% | 100 µM | 
CCCCCCCCCCCC[S+]([O-])c1ccccc1O (configuration not stated) | 30% | 100 µM | 
CCCCCCCCCCCCCC[N+](C)(C)[O-] | 95% | 100 µM | 10.6 µM
CCCCCCCCCCCCCCCCC(C(=O)O)C(O)(CC(=O)O)C(=O)O (configuration not stated) | 36% |  | 
CCCCCCCCCCCC[S+]([O-])[C@@H]1CCCC[C@H]1O (relative stereo) | 69% | 100 µM | 
CCCCCCCCCCCCCCCC(=O)OC[C@H](O)[C@H]1OC(=O)C(O)=C1O [ASCORBYL PALMITATE] | 38% |  | 
CCCCCCCCCCCC[S+](C)[O-] (configuration not stated) [DODECYL METHYL SULFOXIDE] | 66% | 100 µM | 

— ChEMBL document CHEMBL1781895, “Lipid-like sulfoxides and amine oxides as inhibitors of mast cell activation” (Eur J Med Chem, 2011)
